Article PMC3049929 (Journal of medicinal chemistry, 2008)

How the values were obtained:
[1] = system: P. falciparum 3D7 (chloroquine-sensitive); assay type: cell-based; settings: Plasmodium falciparum, 3D7, Erythrocyte, 48 h, read-out: ED50 (nM) 3D7
Outline: (§1)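 Parasites cultured in type A+ human erythrocytes (2% hematocrit) in RPMI-1640 with 20% heat-inactivated type A+ human plasma, under 5% CO2/5% O2/90% N2. Test compound in DMSO added to culture at 0.5% parasitemia and 0.5% hematocrit. Incubated 37 °C for 48 h, then [8-3H]hypoxanthine (0.3 µCi) added for a further 24 h. Cells harvested to filter mats and counted by β-scintillation. Uninfected-erythrocyte background subtracted; DMSO-only wells taken as 100% growth. ED50 from linear regression of incorporation vs concentration.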

[2] = system: P. falciparum K1 (chloroquine-resistant, pyrimethamine-resistant); assay type: cell-based; settings: Plasmodium falciparum, K1, Erythrocyte, 48 h, read-out: ED50 (nM) K1
Outline: as §1

Structure (SMILES)	IC50 [1]	IC50 [2]
Cc1ccccc1CN(CCCN(Cc1cncn1C)c1ccc(C#N)cc1)S(=O)(=O)c1cn(C)cn1 [2b, [N-(2-Methylbenzyl)-N-3-{(4-cyanophenyl)(3-methyl-3H-imidazol-4-ylmethyl)amino}propyl]-1-methyl-1H-imidazole-4-sulfonamide]	2900 nM	2900 nM
Cn1cnc(S(=O)(=O)N(Cc2ccsc2)[C@@H]2CCC[C@@H]2N(Cc2cncn2C)c2ccc(C#N)cc2)c1 (racemic) [6c, (±)-[N-(Thiophen-3-ylmethyl)-N-{cis-2-[(4-cyanophenyl)(3-methyl-3H-imidazol-4-ylmethyl)amino]cyclopentyl}]-1-methyl-1H-imidazole-4-sulfonamide]	> 5000 nM	4200 nM
Cn1cnc(S(=O)(=O)N(Cc2ccsc2)[C@H]2CCC[C@@H]2N(Cc2cncn2C)c2ccc(C#N)cc2)c1 (racemic) [7c, (±)-[N-(Thiophen-3-ylmethyl)-N-{trans-2-[(4-cyanophenyl)(3-methyl-3H-imidazol-4-ylmethyl)amino]cyclopentyl}]-1-methyl-1H-imidazole-4-sulfonamide]	2700 nM	2700 nM
Cn1cnc(S(=O)(=O)N(Cc2ccccc2)[C@@H]2CCC[C@@H]2N(Cc2cncn2C)c2ccc(C#N)cc2)c1 (racemic) [6a, (±)-[N-Benzyl-N-{cis-2-[(4-cyanophenyl)(3-methyl-3H-imidazol-4-ylmethyl)amino]cyclopentyl}]-1-methyl-1H-imidazole-4-sulfonamide]	> 5000 nM	2400 nM
Cn1cnc(S(=O)(=O)N(CC2CCN(C(=O)OC(C)(C)C)CC2)CC(C)(C)N(Cc2cncn2C)c2ccc(C#N)cc2)c1 [3d, [N-(N-tert-Butoxycarbonylpiperidin-4-ylmethyl)-N-{(4-cyanophenyl)(3-methyl-3H-imidazol-4-ylmethyl)amino}-2,2-dimethylethyl]-1-methyl-1H-imidazole-4-sulfonamide]	400 nM	250 nM
Cc1ccccc1CN([C@H]1CCC[C@@H]1N(Cc1cncn1C)c1ccc(C#N)cc1)S(=O)(=O)c1cn(C)cn1 (racemic) [7b, (±)-[N-(2-Methylbenzyl)-N-{trans-2-[(4-cyanophenyl)(3-methyl-3H-imidazol-4-ylmethyl)amino]cyclopentyl}]-1-methyl-1H-imidazole-4-sulfonamide]	3000 nM	3200 nM
Cn1cnc(S(=O)(=O)N(CCCN(Cc2cncn2C)c2ccc(C#N)cc2)Cc2ccsc2)c1 [2c, [N-(Thiophen-3-ylmethyl)-N-3-{(4-cyanophenyl)(3-methyl-3H-imidazol-4-ylmethyl)amino}propyl]-1-methyl-1H-imidazole-4-sulfonamide]	2800 nM	2200 nM
Cn1cnc(S(=O)(=O)N(CCCN(Cc2cncn2C)c2ccc(C#N)cc2)CC2CCN(C(=O)OC(C)(C)C)CC2)c1 [2d, [N-(N-tert-Butoxycarbonylpiperidin-4-ylmethyl)-N-3-{(4-cyanophenyl)(3-methyl-3H-imidazol-4-ylmethyl)amino}propyl]-1-methyl-1H-imidazole-4-sulfonamide]	330 nM	190 nM
Cn1cnc(S(=O)(=O)N(Cc2ccccc2)CC(C)(C)N(Cc2cncn2C)c2ccc(C#N)cc2)c1 [3a, [N-Benzyl-N-{(4-cyanophenyl)(3-methyl-3H-imidazol-4-ylmethyl)amino}-2,2-dimethylethyl]-1-methyl-1H-imidazole-4-sulfonamide]	160 nM	55 nM
Cc1ccccc1CN(CC(C)(C)N(Cc1cncn1C)c1ccc(C#N)cc1)S(=O)(=O)c1cn(C)cn1 [3b, [N-(2-Methylbenzyl)-N-{(4-cyanophenyl)(3-methyl-3H-imidazol-4-ylmethyl)amino}-2,2-dimethylethyl]-1-methyl-1H-imidazole-4-sulfonamide]	210 nM	75 nM
Cn1cnc(S(=O)(=O)N(Cc2ccccc2)[C@H]2CCC[C@@H]2N(Cc2cncn2C)c2ccc(C#N)cc2)c1 (racemic) [7a, (±)-[N-Benzyl-N-{trans-2-[(4-cyanophenyl)(3-methyl-3H-imidazol-4-ylmethyl)amino]cyclopentyl}]-1-methyl-1H-imidazole-4-sulfonamide]	3100 nM	
Cn1cnc(S(=O)(=O)N(CC2CCN(C(=O)OC(C)(C)C)CC2)[C@H]2CC[C@@H](N(Cc3cncn3C)c3ccc(C#N)cc3)C2)c1 (racemic) [8d, (±)-[N-(N-tert-Butoxycarbonylpiperidin-4-ylmethyl)-N-{cis-3-[(4-cyanophenyl)-(3-methyl-3H-imidazol-4-ylmethyl)amino]cyclopentyl}]-1-methyl-1H-imidazole-4-sulfonamide]	300 nM	
Cn1cnc(S(=O)(=O)N(CCCN(Cc2cncn2C)c2ccc(C#N)cc2)CC2CCN(c3ncccn3)CC2)c1 [2e, [N-{N-(2-Pyrimidinyl)-piperidin-4-ylmethyl}-N-3-{(4-cyanophenyl)(3-methyl-3H-imidazol-4-ylmethyl)amino}propyl]-1-methyl-1H-imidazole-4-sulfonamide]	1300 nM	
Cn1cnc(S(=O)(=O)N(CCCN(Cc2cncn2C)c2ccc(C#N)cc2)Cc2ccccc2)c1 [2a, [N-Benzyl-N-3-{(4-cyanophenyl)(3-methyl-3H-imidazol-4-ylmethyl)amino}propyl]-1-methyl-1H-imidazole-4-sulfonamide]	3100 nM	

Other lines, results leading:

IC50 [1]	IC50 [2]	Structure (SMILES)
1500 nM	1200 nM	Cn1cnc(S(=O)(=O)N(Cc2ccsc2)[C@@H]2CC[C@@H](N(Cc3cncn3C)c3ccc(C#N)cc3)C2)c1 (racemic) [9c, (±)-[N-(Thiophen-3-ylmethyl)-N-{trans-3-[(4-cyanophenyl)(3-methyl-3H-imidazol-4-ylmethyl)amino]cyclopentyl}]-1-methyl-1H-imidazole-4-sulfonamide]
2400 nM	2600 nM	Cc1ccccc1CN([C@H]1CC[C@@H](N(Cc2cncn2C)c2ccc(C#N)cc2)C1)S(=O)(=O)c1cn(C)cn1 (racemic) [8b, (±)-[N-(2-Methylbenzyl)-N-{cis-3-[(4-cyanophenyl)(3-methyl-3H-imidazol-4-ylmethyl)amino]cyclopentyl}]-1-methyl-1H-imidazole-4-sulfonamide]
340 nM		Cn1cnc(S(=O)(=O)N(Cc2ccccc2)[C@@H]2CC[C@@H](N(Cc3cncn3C)c3ccc(C#N)cc3)C2)c1 (racemic) [9a, (±)-[N-Benzyl-N-{trans-3-[(4-cyanophenyl)(3-methyl-3H-imidazol-4-ylmethyl)amino]cyclopentyl}]-1-methyl-1H-imidazole-4-sulfonamide]
700 nM	800 nM	Cn1cnc(S(=O)(=O)N(Cc2ccccc2)[C@H]2CC[C@@H](N(Cc3cncn3C)c3ccc(C#N)cc3)C2)c1 (racemic) [8a, (±)-[N-Benzyl-N-{cis-3-[(4-cyanophenyl)(3-methyl-3H-imidazol-4-ylmethyl)amino]cyclopentyl}]-1-methyl-1H-imidazole-4-sulfonamide]
	1800 nM	Cn1cnc(S(=O)(=O)N(Cc2ccccc2)[C@H]2CC[C@H](N(Cc3cncn3C)c3ccc(C#N)cc3)CC2)c1 [11a, (±)-[N-Benzyl-N-{trans-4-[(4-cyanophenyl)(3-methyl-3H-imidazol-4-ylmethyl)amino]cyclohexyl}]-1-methyl-1H-imidazole-4-sulfonamide]
